Data reported in ChEMBL document CHEMBL1255483, “Intra- and extracellular activities of dicloxacillin against Staphylococcus aureus in vivo and in vitro” (Antimicrob Agents Chemother, 2010).
In brackets after ≈: the same amount, converted by molar mass. Activity calls are given as the source filed them. The rule behind the calls is not given here.

Tests used:
[1] = AUC (24 hrs) in NMRI mouse at 30 mg/kg, sc; format: ADME, organism-based; set-up: time < 24 hr, dose 30 mg/kg, route subcutaneous; conditions: plasma
How it was run: (§1)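 Single subcutaneous DCX doses given to NMRI mice. Blood was collected into EDTA tubes, and plasma drug was assayed by microbiological bioassay with S. lutea ATCC 9391 (detection limit 1.5 mg/liter, linear to 100 mg/liter). Values came from noncompartmental analysis. Terminal half-life was fitted monoexponentially to the last four time points. AUC24 combined the trapezoidal rule over mean points with exact integration of the fitted curve extrapolated to 24 h.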

Staphylococcus aureus [2] = assay: Bactericidal activity against Staphylococcus aureus E19977 infected in human THP1 cells assessed as log reduction in bacterial count at 10 times MIC after 24 hrs by time-kill assay; format: functional, THP-1
How it was run: (§2)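 Intracellular model in THP-1 macrophages: opsonized S. aureus was added at 4 bacteria per macrophage for 45 min. Non-phagocytized bacteria were removed by washing and brief PBS incubation with gentamicin (50 mg/liter). Cells were then incubated up to 24 h with a wide range of extracellular dicloxacillin concentrations. Result is change in log₁₀ CFU per mg cell protein from time zero. n = 3.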

[3] = Ratio of fCmax in NMRI mouse at 30 mg/kg administered every 2 hrs to MIC for Staphylococcus aureus E19977; format: functional
How it was run: (§3)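 Free Cmax/MIC was modelled, not measured. Single-dose subcutaneous plasma curves from NMRI mice were projected to the multiple-dose regimens. Free fraction came from a square-root fit of unbound fraction versus total concentration. Binding was measured by ultrafiltration of mouse plasma spiked with 10–400 mg/liter and held 1 h at 37°C. MIC was for strain E19977.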

Staphylococcus aureus [4] = assay: Bactericidal activity against Staphylococcus aureus E19977 infected in human THP1 cells assessed as log reduction in bacterial count at 100 times MIC after 24 hrs by time-kill assay; format: functional, THP-1; how it was run: as §2
Staphylococcus aureus [5] = assay: Bacteriostatic activity against Staphylococcus aureus E19977 infected in human THP-1 cells at 100 times MIC after 5 hrs; format: functional, organism-based
How it was run: (§4)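 Human THP-1 macrophages were infected with opsonized S. aureus at 4 bacteria per macrophage for 45 min. Non-phagocytized bacteria were removed by washing and a brief incubation in PBS with gentamicin 50 mg/liter. Cells were then incubated up to 24 h with DCX over a wide range of extracellular concentrations. The read-out was Δlog CFU per mg cell protein versus time zero (n = 3), with sigmoidal fitting and Cstatic by interpolation.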

[6] = Ratio of fCmax in NMRI mouse at 80 mg/kg administered every 8 hrs to MIC for Staphylococcus aureus E19977; format: functional; how it was run: as §3
[7] = Ratio of fAUC (24 hrs) in NMRI mouse at 160 mg/kg administered every 3 hrs to MIC for Staphylococcus aureus E19977; format: functional
How it was run: (§5)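 Free-drug AUC24/MIC was modelled for repeated subcutaneous regimens. Single-dose NMRI plasma concentration-time curves were combined with the best-fitting square-root expression for the concentration-dependent free fraction. The result was divided by the E19977 MIC.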

Mus musculus [8] = species: Mus musculus; assay: Protein binding in NMRI mouse at 60 mg/l by ultrafiltration; format: ADME, organism-based; conditions: in vivo
How it was run: (§6)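 Plasma binding was measured by ultrafiltration. EDTA blood from healthy mice, or from NMRI mice infected intraperitoneally for 6 h with E19977, was spiked with DCX at 10–400 mg/liter, with PBS controls. Samples were held 1 h at 37°C, then centrifuged through 30-kDa filters at 3,000 × g for 8 min at 37°C. Total and filtrate drug were measured by S. lutea bioassay.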

[9] = Ratio of fAUC (24 hrs) in NMRI mouse at 340 mg/kg administered every 24 hrs to MIC for Staphylococcus aureus E19977
Staphylococcus aureus [10] = assay: Bactericidal activity against Staphylococcus aureus E19977 infected in human THP-1 cells assessed as log change in bacterial count after 24 hrs; format: functional; how it was run: as §4
[11] = fT>MIC in Staphylococcus aureus E19977 infected NMRI mouse at 80 mg/kg administered every 3 hrs
[12] = Ratio of fAUC (24 hrs) in NMRI mouse at 120 mg/kg administered every 6 hrs to MIC for Staphylococcus aureus E19977; format: functional; how it was run: as §5
[13] = fT>MIC in Staphylococcus aureus E19977 infected NMRI mouse at 80 mg/kg administered every 8 hrs; format: functional
How it was run: (§7)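 Calculated percentage of 24 h at steady state that free plasma DCX exceeds the strain MIC (microdilution, pH 7.4). Concentrations were simulated from single subcutaneous dose plasma curves in NMRI mice (S. lutea bioassay), adjusted with a square-root model of concentration-dependent free fraction from ultrafiltration. The regimen was dosed subcutaneously in mice infected intraperitoneally with 10^7.4 CFU, and peritoneal CFU were read after 24 h of therapy.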

[14] = fT>MIC in Staphylococcus aureus E19977 infected NMRI mouse at 200 mg/kg administered every 4 hrs; format: functional; how it was run: as §7
[15] = fT>MIC in Staphylococcus aureus E19977 infected NMRI mouse at 160 mg/kg administered every 3 hrs; format: functional; how it was run: as §7
[16] = Ratio of fCmax in NMRI mouse at 80 mg/kg to MIC for Staphylococcus aureus E19977
Mus musculus [17] = species: Mus musculus; assay: Protein binding in NMRI mouse at 30 mg/l by ultrafiltration; format: ADME, organism-based; conditions: in vivo; how it was run: as §6
[18] = Half-life in NMRI mouse at 120 mg/kg, sc; format: ADME, organism-based; set-up: dose 120 mg/kg, route subcutaneous; conditions: in vivo; how it was run: as §1
[19] = fT>MIC in Staphylococcus aureus E19977 infected NMRI mouse at 300 mg/kg administered every 12 hrs; format: functional; how it was run: as §7
[20] = Ratio of fAUC (24 hrs) in NMRI mouse at 120 mg/kg administered every 24 hrs to MIC for Staphylococcus aureus E19977; format: functional; how it was run: as §5
[21] = Half-life in NMRI mouse at 30 mg/kg, sc; format: ADME, organism-based; set-up: dose 30 mg/kg, route subcutaneous; conditions: in vivo; how it was run: as §1
Staphylococcus aureus [22] = assay: Bactericidal activity against Staphylococcus aureus ATCC 25923 assessed as log reduction in bacterial count at 100 times MIC after 24 hrs by time-kill assay; format: functional
How it was run: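 Broth time-kill: MSSA at 10⁶ CFU/ml exposed to a wide range of dicloxacillin concentrations. CFU counted after 5 and 24 h and expressed as change in log₁₀ CFU/ml from time zero. Multiples refer to the MIC by CLSI microdilution at pH 7.4. n = 3.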

Staphylococcus aureus [23] = assay: Antimicrobial activity against Staphylococcus aureus E19977 after 24 hrs; format: functional, organism-based; conditions: E19977, 24 h
How it was run: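 Extracellular broth time- and concentration-kill test. The inoculum was ~10⁶ CFU/ml, exposed to a wide range of DCX concentrations, with CFU counted after 5 and 24 h. The read-out was Δlog CFU/ml versus time zero (mean ± SD, n = 3). A sigmoidal fit with slope 1 gave Emax and EC50. Cstatic was read by graphical interpolation as the concentration giving no change from the inoculum.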

[24] = Ratio of fAUC (24 hrs) in NMRI mouse at 200 mg/kg administered every 6 hrs to MIC for Staphylococcus aureus E19977; format: functional
How it was run: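 Modeled free AUC over 24 h divided by the MIC, not measured directly. Single subcutaneous DCX doses were given to NMRI mice, and plasma was assayed by S. lutea bioassay. Noncompartmental analysis used trapezoidal mean points plus a fitted monoexponential extrapolated to 24 h. Free fraction came from a square-root fit to plasma ultrafiltration binding (10–400 mg/liter spike, 1 h, 37°C). The MIC was measured by broth microdilution at pH 7.4.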

AUC at 24 h [1]: 21400 ng·h/mL
fAUC/MIC [7]: 556.4 h
Activity (Mus musculus [8]): 89.5%
fAUC/MIC [9]: 259.37 h
fT>MIC [11]: 66.67%
fAUC/MIC [12]: 175.82 h
fT>MIC [13]: 25%
fT>MIC [14]: 86.25%
fT>MIC [15]: 96.11%
Activity (Mus musculus [17]): 91.5%
half-life [18]: 22 min
fT>MIC [19]: 35.28%
fAUC/MIC [20]: 43.95 h
half-life [21]: 19 min
EC50 (Staphylococcus aureus [23]): 0.5 µg/mL (≈ 1.06 µM)
fAUC/MIC [24]: 411.61 h
Compound: Cc1onc(-c2c(Cl)cccc2Cl)c1C(=O)N[C@@H]1C(=O)N2[C@@H]1SC(C)(C)[C@@H]2C(=O)O [DICLOXACILLIN]
FC (Staphylococcus aureus [2]): <1
Ratio [3]: 6.27
FC (Staphylococcus aureus [4]): <1
Activity (Staphylococcus aureus [5]): Active
Ratio [6]: 30.64
Emax (Staphylococcus aureus [10]): -1.01 deltalog10CFU/ml
Ratio [16]: 30.64
FC (Staphylococcus aureus [22]): 3
